Data: ChEMBL document CHEMBL4811305, “Development of potent and selective Cathepsin C inhibitors free of aortic binding liability by application of a conformational restriction strategy” (Bioorg Med Chem Lett, 2021)
pIC50: −log10 of the molar value.

How the values were obtained:
CYP3A4 [1] = molecular target: T1, CYP3A4 (Homo sapiens, UniProt P08684); assay: Inhibition of CYP3A4 (unknown origin) at 1 uM relative to control; type: ADME
[2] = Metabolic stability in mouse liver microsomes assessed as compound remaining measured after 60 mins; type: ADME, Microsome; details: read-out: Stabilty
Summary of the method: (§1)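 The readout was percent of parent remaining after 60 min incubation with liver microsomal preparations. Values are the mean of three replicates ± SD.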

CYP2C9 [3] = molecular target: T2, CYP2C9 (Homo sapiens, UniProt P11712); assay: Inhibition of CYP2C9 (unknown origin) at 10 uM relative to control; type: ADME
T2 sequence (P11712 whole entry): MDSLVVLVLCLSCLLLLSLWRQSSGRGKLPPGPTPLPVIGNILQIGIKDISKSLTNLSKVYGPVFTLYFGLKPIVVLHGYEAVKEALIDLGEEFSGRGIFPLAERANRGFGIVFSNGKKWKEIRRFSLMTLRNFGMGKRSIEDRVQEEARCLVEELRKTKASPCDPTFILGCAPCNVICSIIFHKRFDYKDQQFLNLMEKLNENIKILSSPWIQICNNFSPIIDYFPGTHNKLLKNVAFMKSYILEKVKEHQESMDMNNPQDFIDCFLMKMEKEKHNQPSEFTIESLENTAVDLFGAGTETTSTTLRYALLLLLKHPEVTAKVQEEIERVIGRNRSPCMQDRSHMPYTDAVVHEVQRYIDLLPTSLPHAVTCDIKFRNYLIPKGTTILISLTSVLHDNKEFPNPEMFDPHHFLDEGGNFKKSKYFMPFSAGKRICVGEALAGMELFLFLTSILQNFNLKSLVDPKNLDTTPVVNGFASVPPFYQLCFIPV

CYP2C8 [4] = molecular target: T3, CYP2C8 (Homo sapiens, UniProt P10632); assay: Inhibition of CYP2C8 (unknown origin) at 10 uM relative to control; type: ADME
T3 sequence (P10632 whole entry): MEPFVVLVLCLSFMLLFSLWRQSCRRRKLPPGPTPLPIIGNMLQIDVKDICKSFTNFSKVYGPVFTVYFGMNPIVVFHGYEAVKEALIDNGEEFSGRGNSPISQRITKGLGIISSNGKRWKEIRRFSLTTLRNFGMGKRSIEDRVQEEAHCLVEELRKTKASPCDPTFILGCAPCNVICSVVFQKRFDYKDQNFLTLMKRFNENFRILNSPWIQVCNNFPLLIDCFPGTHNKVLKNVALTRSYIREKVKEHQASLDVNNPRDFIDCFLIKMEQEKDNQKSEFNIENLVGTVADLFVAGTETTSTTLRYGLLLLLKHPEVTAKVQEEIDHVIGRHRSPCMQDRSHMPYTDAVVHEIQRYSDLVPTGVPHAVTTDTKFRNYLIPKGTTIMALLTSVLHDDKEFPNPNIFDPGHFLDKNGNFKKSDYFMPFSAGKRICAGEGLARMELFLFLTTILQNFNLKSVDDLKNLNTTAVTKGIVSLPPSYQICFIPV

CYP2C19 [5] = molecular target: T4, CYP2C19 (Homo sapiens, UniProt P33261); assay: Inhibition of CYP2C19 (unknown origin) at 1 uM relative to control; type: ADME
T4 sequence (P33261 whole entry): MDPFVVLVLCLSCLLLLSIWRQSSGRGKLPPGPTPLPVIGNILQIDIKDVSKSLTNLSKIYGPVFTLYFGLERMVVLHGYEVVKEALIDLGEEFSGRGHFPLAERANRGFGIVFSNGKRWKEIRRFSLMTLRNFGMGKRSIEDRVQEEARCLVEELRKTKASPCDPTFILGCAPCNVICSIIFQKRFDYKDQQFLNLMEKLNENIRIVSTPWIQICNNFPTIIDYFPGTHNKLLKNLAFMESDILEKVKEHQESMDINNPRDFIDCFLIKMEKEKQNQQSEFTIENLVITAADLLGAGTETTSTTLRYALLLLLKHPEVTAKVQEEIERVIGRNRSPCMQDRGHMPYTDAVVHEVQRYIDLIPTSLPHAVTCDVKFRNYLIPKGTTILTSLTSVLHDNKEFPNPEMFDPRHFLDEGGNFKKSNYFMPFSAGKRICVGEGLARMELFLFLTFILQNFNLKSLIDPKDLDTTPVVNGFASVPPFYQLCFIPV

Homo sapiens [6] = species on record: Homo sapiens; assay: Selectivity for human cathepsin C over cathepsin K (unknown origin)
[7] = Metabolic stability in human liver microsomes assessed as compound remaining measured after 60 mins; type: ADME, Microsome; details: read-out: Stabilty; summary of the method: as §1
Homo sapiens [8] = species on record: Homo sapiens; assay: Selectivity for human cathepsin C over cathepsin S (unknown origin)
[9] = Stability of the compound in human plasma; type: ADME, cell-free
[10] = Half life of the compound in 0.1M phosphate buffer at pH 7.4 by HPLC-UV analysis; type: physicochemical
Summary of the method: (§2)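 Each compound was spiked in bulk into propionaldehyde dissolved in 0.1 M phosphate buffer, pH 7.4. Aliquots were taken at intervals and analysed by HPLC-UV to give percent parent remaining, with incubations lasting up to 15 h. Half-life was calculated from the disappearance of parent. Where no analyte remained at 15 h, only the 2 h data were used. Adduct identity was confirmed as molecular ion +40 amu. This was a single experiment (n = 1).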

CYP1A2 [11] = molecular target: T5, CYP1A2 (Homo sapiens, UniProt P05177); assay: Inhibition of CYP1A2 (unknown origin) at 1 uM relative to control; type: ADME
T5 sequence (P05177 whole entry): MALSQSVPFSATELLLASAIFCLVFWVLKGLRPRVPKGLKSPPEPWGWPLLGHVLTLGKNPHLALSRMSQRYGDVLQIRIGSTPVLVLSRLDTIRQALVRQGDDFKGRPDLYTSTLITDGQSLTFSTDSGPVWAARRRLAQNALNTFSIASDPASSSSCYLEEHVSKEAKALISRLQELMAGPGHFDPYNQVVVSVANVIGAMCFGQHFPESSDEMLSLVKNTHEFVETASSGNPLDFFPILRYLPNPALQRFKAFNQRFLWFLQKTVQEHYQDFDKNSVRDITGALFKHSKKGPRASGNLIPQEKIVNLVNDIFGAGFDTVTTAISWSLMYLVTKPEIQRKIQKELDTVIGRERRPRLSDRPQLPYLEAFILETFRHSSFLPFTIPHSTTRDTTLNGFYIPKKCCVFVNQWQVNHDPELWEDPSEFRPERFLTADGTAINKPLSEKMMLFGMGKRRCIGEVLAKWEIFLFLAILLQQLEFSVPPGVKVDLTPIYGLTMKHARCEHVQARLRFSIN

CYP3A4 [12] = molecular target: T1, CYP3A4; assay: Inhibition of CYP3A4 (unknown origin) at 10 uM relative to control; type: ADME
CYP1A2 [13] = molecular target: T5, CYP1A2; assay: Inhibition of CYP1A2 (unknown origin) at 10 uM relative to control; type: ADME
[14] = Stability of the compound in rat plasma; type: ADME, cell-free
[15] = Stability of the compound in mouse plasma; type: ADME, cell-free
CYP2C19 [16] = molecular target: T4, CYP2C19; assay: Inhibition of CYP2C19 (unknown origin) at 10 uM relative to control; type: ADME
Dipeptidyl peptidase 1 [17] = molecular target: T6, Dipeptidyl peptidase 1 (Homo sapiens, UniProt P53634); assay: Inhibition of human cathepsin C at 1 uM relative to control
T6 sequence (P53634 25-134 limits assumed): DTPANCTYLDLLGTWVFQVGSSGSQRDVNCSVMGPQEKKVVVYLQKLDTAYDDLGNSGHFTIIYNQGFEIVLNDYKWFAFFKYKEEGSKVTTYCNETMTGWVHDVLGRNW
T6 sequence (P53634 231-394 limits assumed): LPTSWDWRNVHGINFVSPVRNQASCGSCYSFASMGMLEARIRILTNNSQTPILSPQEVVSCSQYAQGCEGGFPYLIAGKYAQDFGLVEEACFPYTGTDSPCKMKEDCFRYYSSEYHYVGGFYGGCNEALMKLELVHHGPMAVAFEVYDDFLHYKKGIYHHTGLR
T6 sequence (P53634 395-463 limits assumed): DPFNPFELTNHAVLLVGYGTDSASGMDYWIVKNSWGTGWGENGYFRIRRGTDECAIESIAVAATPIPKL

CYP2C9 [18] = molecular target: T2, CYP2C9; assay: Inhibition of CYP2C9 (unknown origin) at 1 uM relative to control; type: ADME
[19] = Metabolic stability in rat liver microsomes assessed as compound remaining measured after 60 mins; type: ADME, Microsome; details: read-out: Stabilty; summary of the method: as §1
Homo sapiens [20] = species on record: Homo sapiens; assay: Selectivity for human cathepsin C over cathepsin B (unknown origin)
CYP2D6 [21] = molecular target: T7, CYP2D6 (Homo sapiens, UniProt P10635); assay: Inhibition of CYP2D6 (unknown origin) at 10 uM relative to control; type: ADME
T7 sequence (P10635 whole entry): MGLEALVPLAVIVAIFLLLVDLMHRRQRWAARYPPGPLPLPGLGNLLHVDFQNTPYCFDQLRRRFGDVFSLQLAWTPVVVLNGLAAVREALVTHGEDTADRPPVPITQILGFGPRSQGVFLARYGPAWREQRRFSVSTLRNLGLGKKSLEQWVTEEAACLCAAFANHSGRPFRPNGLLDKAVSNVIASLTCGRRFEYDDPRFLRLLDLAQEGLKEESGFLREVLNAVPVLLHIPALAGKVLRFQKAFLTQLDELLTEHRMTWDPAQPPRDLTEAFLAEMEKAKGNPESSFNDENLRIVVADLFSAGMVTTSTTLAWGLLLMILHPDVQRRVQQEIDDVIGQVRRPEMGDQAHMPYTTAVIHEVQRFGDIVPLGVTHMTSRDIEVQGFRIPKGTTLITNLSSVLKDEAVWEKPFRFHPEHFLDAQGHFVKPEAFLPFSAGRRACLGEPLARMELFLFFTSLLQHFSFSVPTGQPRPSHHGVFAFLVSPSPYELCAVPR

[22] = Aldehyde reactivity of the compound in 0.1M phosphate buffer assessed as compound remaining at pH 7.4 measured after 15 hrs in presence of propionaldehyde by HPLC-UV analysis; type: ADME; details: phosphate buffer with propionaldehyde, read-out: Stabilty; summary of the method: as §2
Dipeptidyl peptidase 1 [23] = molecular target: T6, Dipeptidyl peptidase 1; assay: Inhibition of human cathepsin C
Summary of the method: (§3)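 Values are means of two independent experiments, each run in duplicate.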

CYP2C8 [24] = molecular target: T3, CYP2C8; assay: Inhibition of CYP2C8 (unknown origin) at 1 uM relative to control; type: ADME
Dipeptidyl peptidase 1 [25] = molecular target: T6, Dipeptidyl peptidase 1; assay: Inhibition of cellular cathepsin C (unknown origin); summary of the method: as §3
Homo sapiens [26] = species on record: Homo sapiens; assay: Selectivity for human cathepsin C over cathepsin L (unknown origin)
Dipeptidyl peptidase 1 [27] = molecular target: T6, Dipeptidyl peptidase 1; assay: Inhibition of human cathepsin C at 10 uM relative to control
CYP2D6 [28] = molecular target: T7, CYP2D6; assay: Inhibition of CYP2D6 (unknown origin) at 1 uM relative to control; type: ADME
[29] = Aldehyde reactivity of the compound in 0.1M phosphate buffer assessed as compound remaining at pH 7.4 measured after 1 hr in presence of propionaldehyde by HPLC-UV analysis; type: ADME; details: phosphate buffer with propionaldehyde, read-out: Stabilty; summary of the method: as §2
[30] = Aldehyde reactivity of the compound in 0.1M phosphate buffer assessed as compound remaining at pH 7.4 measured after 2 hrs in presence of propionaldehyde by HPLC-UV analysis; type: ADME; details: phosphate buffer with propionaldehyde, read-out: Stabilty; summary of the method: as §2

T1 sequence (P08684 whole entry): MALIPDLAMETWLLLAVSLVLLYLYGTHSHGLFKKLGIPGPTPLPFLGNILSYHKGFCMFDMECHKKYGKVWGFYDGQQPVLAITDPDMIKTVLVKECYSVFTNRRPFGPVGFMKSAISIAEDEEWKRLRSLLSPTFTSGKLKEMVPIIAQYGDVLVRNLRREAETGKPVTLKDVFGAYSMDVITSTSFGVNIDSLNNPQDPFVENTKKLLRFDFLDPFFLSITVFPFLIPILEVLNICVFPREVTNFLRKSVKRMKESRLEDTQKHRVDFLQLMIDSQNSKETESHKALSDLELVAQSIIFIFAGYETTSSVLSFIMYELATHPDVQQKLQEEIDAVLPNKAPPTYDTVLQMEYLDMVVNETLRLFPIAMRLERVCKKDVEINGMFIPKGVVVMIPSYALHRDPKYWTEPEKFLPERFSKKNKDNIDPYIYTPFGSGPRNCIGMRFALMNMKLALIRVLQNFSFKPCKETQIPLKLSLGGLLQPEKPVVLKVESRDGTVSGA

N#Cc1ccc(-c2ccc(C[C@@H](C#N)NC(=O)[C@@H]3C[C@@H]4CCC[C@@H]4N3)cc2)cc1
inhibition at 1 µM (CYP3A4 [1]): 2.2%
remaining at 1 h [2]: 6%
inhibition at 10 µM (CYP2C9 [3]): 32.4%
inhibition at 10 µM (CYP2C8 [4]): 40.1%
inhibition at 1 µM (CYP2C19 [5]): 17.1%
Selectivity ratio (Homo sapiens [6]): 93
remaining at 1 h [7]: 1%
Selectivity ratio (Homo sapiens [8]): 4400
Stabilty [9]: Stable
half-life [10]: > 15 h
inhibition at 1 µM (CYP1A2 [11]): 15.2%
inhibition at 10 µM (CYP3A4 [12]): 33.8%
inhibition at 10 µM (CYP1A2 [13]): 43.7%
Stabilty [14]: Stable
Stabilty [15]: Stable
inhibition at 10 µM (CYP2C19 [16]): 38.4%
inhibition (Dipeptidyl peptidase 1 [17]): 99.2%
inhibition at 1 µM (CYP2C9 [18]): 12%
remaining at 1 h [19]: 3%
Selectivity ratio (Homo sapiens [20]): 2260
inhibition at 10 µM (CYP2D6 [21]): 88.3%
remaining at 15 h [22]: 97%
pIC50 (Dipeptidyl peptidase 1 [23]): 8.03
inhibition at 1 µM (CYP2C8 [24]): 11.8%
pIC50 (Dipeptidyl peptidase 1 [25]): 6.16
Selectivity ratio (Homo sapiens [26]): 10800
inhibition (Dipeptidyl peptidase 1 [27]): 100%
inhibition at 1 µM (CYP2D6 [28]): 69.7%

N#Cc1ccc(-c2ccc(C[C@@H](C#N)NC(=O)[C@H]3CN4CCC[C@H]4CN3)cc2)cc1
inhibition (Dipeptidyl peptidase 1 [17]): 68.3%
pIC50 (Dipeptidyl peptidase 1 [23]): 6.40
inhibition (Dipeptidyl peptidase 1 [27]): 95%

N#Cc1ccc(-c2ccc(C[C@@H](C#N)NC(=O)C3(N)CCOCC3)cc2)cc1
half-life [10]: 0.36 h
remaining at 1 h [29]: 15%
inhibition (Dipeptidyl peptidase 1 [17]): 99.2%
inhibition (Dipeptidyl peptidase 1 [27]): 99.9%

N#Cc1ccc(-c2ccc(C[C@@H](C#N)NC(=O)[C@@H]3C[C@@H]4C[C@@H]4N3)cc2)cc1
inhibition (Dipeptidyl peptidase 1 [17]): 83.9%
pIC50 (Dipeptidyl peptidase 1 [23]): 6.65
inhibition (Dipeptidyl peptidase 1 [27]): 97.9%

N#Cc1ccc(-c2ccc(C[C@@H](C#N)NC(=O)[C@@H]3CC4(CCCC4)CN3)cc2)cc1
half-life [10]: 0.56 h
inhibition (Dipeptidyl peptidase 1 [17]): 99%
remaining at 15 h [22]: 0%
pIC50 (Dipeptidyl peptidase 1 [23]): 7.99
pIC50 (Dipeptidyl peptidase 1 [25]): 7.16
inhibition (Dipeptidyl peptidase 1 [27]): 99.7%

Cn1c(=O)oc2ccc(-c3ccc(C[C@@H](C#N)NC(=O)[C@@H]4CNCCCO4)cc3)cc21 [BRENSOCATIB]
half-life [10]: > 15 h
remaining at 15 h [22]: 95%

N#Cc1ccc(-c2ccc(C[C@@H](C#N)NC(=O)[C@@H]3C[C@H]4CCC[C@@H]4N3)cc2)cc1
inhibition (Dipeptidyl peptidase 1 [17]): 6.55%
remaining at 15 h [22]: 100%
inhibition (Dipeptidyl peptidase 1 [27]): 50.1%

N#Cc1ccc(-c2ccc(C[C@@H](C#N)NC(=O)[C@@H](N)C34CC5CC(CC(O)(C5)C3)C4)cc2)cc1
inhibition (Dipeptidyl peptidase 1 [17]): 3.29%
inhibition (Dipeptidyl peptidase 1 [27]): 2.19%

N#Cc1ccc(-c2ccc(C[C@@H](C#N)NC(=O)[C@@H]3CN4CCC[C@@H]4CN3)cc2)cc1
inhibition (Dipeptidyl peptidase 1 [17]): 4.63%
inhibition (Dipeptidyl peptidase 1 [27]): 22.8%

N#Cc1ccc(-c2ccc(C[C@@H](C#N)NC(=O)[C@@H]3CC4(CC4)CN3)cc2)cc1
inhibition (Dipeptidyl peptidase 1 [17]): 92.4%
pIC50 (Dipeptidyl peptidase 1 [23]): 7.11
inhibition (Dipeptidyl peptidase 1 [27]): 99.5%

N#Cc1ccc(-c2ccc(C[C@@H](C#N)NC(=O)[C@@H]3COCCN3)cc2)cc1
half-life [10]: 15.8 h
inhibition (Dipeptidyl peptidase 1 [17]): 75.5%
remaining at 15 h [22]: 48%
pIC50 (Dipeptidyl peptidase 1 [23]): 6.51
pIC50 (Dipeptidyl peptidase 1 [25]): 5.01
inhibition (Dipeptidyl peptidase 1 [27]): 96.3%

N#Cc1ccc(-c2ccc(C[C@@H](C#N)NC(=O)[C@H]3COCCN3)cc2)cc1
inhibition (Dipeptidyl peptidase 1 [17]): 2.2%
inhibition (Dipeptidyl peptidase 1 [27]): 14.2%

N#Cc1ccc(-c2ccc(C[C@@H](C#N)NC(=O)[C@@H]3CC4(CCC4)CN3)cc2)cc1
inhibition (Dipeptidyl peptidase 1 [17]): 97.2%
pIC50 (Dipeptidyl peptidase 1 [23]): 7.56
pIC50 (Dipeptidyl peptidase 1 [25]): 6.82
inhibition (Dipeptidyl peptidase 1 [27]): 98.2%

N#Cc1ccc(-c2ccc(C[C@@H](C#N)NC(=O)[C@@H]3CN4CCC[C@H]4CN3)cc2)cc1
inhibition (Dipeptidyl peptidase 1 [17]): 1.2%
inhibition (Dipeptidyl peptidase 1 [27]): 0%

N#Cc1ccc(-c2ccc(C[C@@H](C#N)NC(=O)[C@@H]3CC4(CCCCC4)CN3)cc2)cc1
inhibition (Dipeptidyl peptidase 1 [17]): 84.3%
pIC50 (Dipeptidyl peptidase 1 [23]): 6.64
inhibition (Dipeptidyl peptidase 1 [27]): 99.3%

N#Cc1ccc(-c2ccc(C[C@@H](C#N)NC(=O)[C@H]3CN4CCC[C@@H]4CN3)cc2)cc1
inhibition (Dipeptidyl peptidase 1 [17]): 1.11%
inhibition (Dipeptidyl peptidase 1 [27]): 1.11%

N#Cc1ccc(-c2ccc(C[C@@H](C#N)NC(=O)[C@@H]3CCCN3)cc2)cc1
remaining at 2 h [30]: 8.5%
half-life [10]: 0.56 h
inhibition (Dipeptidyl peptidase 1 [17]): 91.5%
pIC50 (Dipeptidyl peptidase 1 [23]): 7.04
inhibition (Dipeptidyl peptidase 1 [27]): 99.1%

N#Cc1ccc(-c2ccc(C[C@@H](C#N)NC(=O)[C@@H]3C[C@H]4CCC[C@H]4N3)cc2)cc1
half-life [10]: 5.3 h
inhibition (Dipeptidyl peptidase 1 [17]): 85.6%
remaining at 15 h [22]: 7%
pIC50 (Dipeptidyl peptidase 1 [23]): 7.11
pIC50 (Dipeptidyl peptidase 1 [25]): 7.10
inhibition (Dipeptidyl peptidase 1 [27]): 98.2%

N#Cc1ccc(-c2ccc(C[C@@H](C#N)NC(=O)[C@@H]3CC4CCCC[C@@H]4N3)cc2)cc1 (single isomer, unassigned)
inhibition (Dipeptidyl peptidase 1 [17]): 88.7%
pIC50 (Dipeptidyl peptidase 1 [23]): 6.81
pIC50 (Dipeptidyl peptidase 1 [25]): 5.77
inhibition (Dipeptidyl peptidase 1 [27]): 99%
